Experiments:
[1] = test system: Eimeria tenella; assay: Inhibition Eimeria tenella growth; format: functional; conditions: read-out: MEC
Outline: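 E. tenella (Weybridge strain) grown in vitro in embryonic chick liver cells. Toxicity to the host liver cells was scored in the same culture system.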

[2] = species on record: Gallus gallus; assay: Number of chicks cleared of eimeria tenella lesions out of a group of 5 when given in the diet at 200 p.p.m.; format: functional
Outline: (§1)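 One-week-old chicks were given a simultaneous infection of E. tenella (Weybridge strain) and E. acervulina (Ongar strain). Infection took place 1 day after medication began. Compound was mixed into the diet and fed ad libitum until the end of the test.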

[3] = species on record: Gallus gallus; assay: Number of chicks cleared of eimeria tenella lesions out of a group of 5 when given in the diet at 25 p.p.m.; format: functional; outline: as §1
[4] = species on record: Gallus gallus; assay: Number of chicks cleared of eimeria tenella lesions out of a group of 5 when given in the diet at 100 p.p.m.; format: functional; outline: as §1
[5] = species on record: Gallus gallus; assay: Number of chicks cleared of eimeria tenella lesions out of a group of 5 when given in the diet at 50 p.p.m.; format: functional; outline: as §1
[6] = species on record: Gallus gallus; assay: Number of chicks cleared of eimeria tenella lesions out of a group of 5 when given in the diet at 200 ppm; format: functional
Outline: (§2)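 One-week-old chicks infected with E. tenella (Weybridge strain) together with E. acervulina (Ongar strain) one day after medication began. Compound mixed into the diet and fed ad libitum until the end of the test.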

[7] = species on record: Gallus gallus; assay: Number of chicks cleared of eimeria tenella lesions out of a group of 5 when given in the diet at 100 ppm; format: functional; outline: as §1
[8] = species on record: Gallus gallus; assay: Number of chicks out of a group of five that died due to toxicity when given in the diet at 400 ppm; format: organism-based; conditions: chicken, in vivo, po; outline: as §2
[9] = species on record: Gallus gallus; assay: Number of chicks out of a group of five that died due to toxicity when given in the diet at 100 ppm; format: organism-based; conditions: chicken, in vivo, po; outline: as §2
[10] = species on record: Gallus gallus; assay: Number of chicks out of a group of five that died due to toxicity when given in the diet at 200 ppm; format: organism-based; conditions: chicken, in vivo, po; outline: as §2
[11] = species on record: Gallus gallus; assay: Number of chicks cleared of eimeria tenella lesions out of a group of 5 when given in the diet at 400 p.p.m.; format: functional; outline: as §1
[12] = species on record: Gallus gallus; assay: Number of chicks cleared of Eimeria tenella lesions out of a group of 5 when given in a diet of 400 ppm; format: functional; outline: as §1
[13] = species on record: Gallus gallus; assay: Number of chicks cleared of eimeria tenella lesions out of a group of 5 when given in the diet at 400 ppm; format: functional; outline: as §1

For `CCCSc1ncnc2c1cnn2C1O[C@H](CO)[C@@H](O)[C@H]1O` (stereo partly specified), the minimal effective concentration [1] was 0.019 µg/mL, the No. of chicks [2] was 4 and the No. of chicks [3] was 0. The No. of chicks [4] was 1 and the No. of chicks [5] was 0.

`CCCCCCCSc1ncnc2c1cnn2C1O[C@H](CO)[C@@H](O)[C@H]1O` (stereo partly specified) gave a minimal effective concentration [1] of 0.31 µg/mL and a No. of chicks [2] of 1.

Work on `C=CCSc1ncnc2c1cnn2C1O[C@H](CO)[C@@H](O)[C@H]1O` (stereo partly specified) yielded a minimal effective concentration [1] of 0.019 µg/mL, a No. of chicks [3] of 1 and a No. of chicks [6] of 5. For the same molecule, the No. of chicks [7] was 5 and the No. of chicks [5] was 2.

`CSc1ncnc2c1nnn2[C@@H]1O[C@H](CO)[C@@H](O)[C@H]1O` was tested, and the minimal effective concentration [1] was 1.25 µg/mL.

With `OC[C@H]1OC(n2ncc3c(SC4CCCC4)ncnc32)[C@H](O)[C@@H]1O` (stereo partly specified) the minimal effective concentration [1] was 5 µg/mL and the No. of chicks [6] was 1.

With `CSc1nc(N)nc2c1ncn2[C@@H]1O[C@H](CO)[C@@H](O)[C@H]1O` the minimal effective concentration [1] was 50 µg/mL.

`CCCCCSc1ncnc2[nH]cnc12` gave a minimal effective concentration [1] of 20 µg/mL.

Work on `CSc1ncnc2c1cnn2C1O[C@H](CO)[C@@H](O)[C@H]1O` (stereo partly specified) yielded a minimal effective concentration [1] of 0.03 µg/mL, a No. of chicks [8] of 4 and a No. of chicks [2] of 3. The No. of chicks [3] was 0, the No. of chicks [9] was 1 and the No. of chicks [10] was 2. For the same molecule, the No. of chicks [11] was 1, the No. of chicks [4] was 2 and the No. of chicks [5] was 2.

`CCCCCSc1ncnc2c1cnn2C1O[C@H](CO)[C@@H](O)[C@H]1O` (stereo partly specified) was tested, and the minimal effective concentration [1] was 0.31 µg/mL, the No. of chicks [3] was 0 and the No. of chicks [6] was 5. For the same molecule, the No. of chicks [7] was 3 and the No. of chicks [5] was 0.

Molecule `CCSc1ncnc2c1cnn2C1O[C@H](CO)[C@@H](O)[C@H]1O` (stereo partly specified) has a minimal effective concentration [1] of 0.31 µg/mL, a No. of chicks [2] of 5 and a No. of chicks [3] of 2. The No. of chicks [4] was 5 and the No. of chicks [5] was 5.

Work on `Sc1ncnc2nc[nH]c12` [MERCAPTOPURINE ANHYDROUS] yielded a minimal effective concentration [1] of over 20 µg/mL.

Work on `CCSc1[nH]cnc2nncc1-2` yielded a No. of chicks [12] of 0.

Work on `CSc1ncnc2c1ncn2[C@H]1C[C@H](O)[C@@H](CO)O1` yielded a minimal effective concentration [1] of 50 µg/mL.

`CCCCCCSc1ncnc2c1cnn2C1O[C@H](CO)[C@@H](O)[C@H]1O` (stereo partly specified) showed a minimal effective concentration [1] of 0.019 µg/mL, a No. of chicks [3] of 0 and a No. of chicks [6] of 5. For the same molecule, the No. of chicks [7] was 2 and the No. of chicks [5] was 0.

`Sc1ncnc2[nH]ncc12` [TISOPURINE] showed a minimal effective concentration [1] of over 20 µg/mL and a No. of chicks [13] of 0.

Work on `CCCCCSc1ncnc2c1ncn2C1O[C@H](CO)[C@@H](O)[C@H]1O` (stereo partly specified) yielded a minimal effective concentration [1] of over 50 µg/mL.

With `CCOP(=O)(CCSc1ncnc2c1cnn2C1O[C@H](CO)[C@@H](O)[C@H]1O)OCC` (stereo partly specified) the minimal effective concentration [1] was 5 µg/mL and the No. of chicks [6] was 1.

Molecule `CCSc1[nH]cnc2ncnc1-2` has a minimal effective concentration [1] of over 20 µg/mL.

Work on `OC[C@H]1OC(n2ncc3c(S)ncnc32)[C@H](O)[C@@H]1O` (stereo partly specified) yielded a minimal effective concentration [1] of 0.31 µg/mL and a No. of chicks [2] of 2.

For `CSc1ncnc2c1ncn2[C@@H]1O[C@H](CO)[C@@H](O)[C@H]1O`, the minimal effective concentration [1] was 0.31 µg/mL.

`C/C=C/CSc1ncnc2c1cnn2C1O[C@H](CO)[C@@H](O)[C@H]1O` (stereo partly specified) was tested, and the minimal effective concentration [1] was 0.019 µg/mL, the No. of chicks [3] was 0 and the No. of chicks [6] was 5. The No. of chicks [7] was 4 and the No. of chicks [5] was 0.

For `CSc1ncnc2c1ncn2[C@@H]1O[C@H](CO)[C@@H](O)[C@@H]1O`, the minimal effective concentration [1] was over 20 µg/mL.

In the case of `OC[C@H]1O[C@@H](n2cnc3c(S)ncnc32)[C@H](O)[C@@H]1O` [THIOINOSINE], the minimal effective concentration [1] was over 20 µg/mL.

With `CSc1ncnc2[nH]cnc12` the minimal effective concentration [1] was over 20 µg/mL.

`CCCCSc1ncnc2c1cnn2C1O[C@H](CO)[C@@H](O)[C@H]1O` (stereo partly specified) showed a minimal effective concentration [1] of 0.019 µg/mL, a No. of chicks [3] of 0 and a No. of chicks [6] of 5. The No. of chicks [7] was 1 and the No. of chicks [5] was 0.

For `CCSc1ncnc2c1ncn2[C@@H]1O[C@H](CO)[C@@H](O)[C@H]1O`, the minimal effective concentration [1] was 1.25 µg/mL.

`Nc1nc(=S)c2ncn([C@@H]3O[C@H](CO)[C@@H](O)[C@H]3O)c2[nH]1` [THIOGUANOSINE] showed a minimal effective concentration [1] of over 50 µg/mL.

`CC(=O)CSc1ncnc2c1cnn2C1O[C@H](CO)[C@@H](O)[C@H]1O` (stereo partly specified) was tested, and the minimal effective concentration [1] was over 20 µg/mL and the No. of chicks [6] was 0.

For `CCCCCSc1[nH]cnc2nncc1-2`, the minimal effective concentration [1] was 5 µg/mL.

`COC(=O)CSc1ncnc2c1cnn2C1O[C@H](CO)[C@@H](O)[C@H]1O` (stereo partly specified) showed a minimal effective concentration [1] of 20 µg/mL and a No. of chicks [6] of 0.

Work on `CSc1[nH]cnc2nncc1-2` yielded a minimal effective concentration [1] of 20 µg/mL.

`CSc1nc(C)nc2c1ncn2C1O[C@H](CO)[C@@H](O)[C@H]1O` (stereo partly specified) gave a minimal effective concentration [1] of over 25 µg/mL.

In the case of `CSc1nccc2c1ncn2C1O[C@H](CO)[C@@H](O)[C@H]1O` (stereo partly specified), the minimal effective concentration [1] was over 20 µg/mL.

In the case of `OC[C@H]1OC(n2ncc3cncnc32)[C@H](O)[C@@H]1O` (stereo partly specified), the minimal effective concentration [1] was 1.3 µg/mL and the No. of chicks [2] was 1.

For `CSc1nc(SC)c2ncn(C3O[C@H](CO)[C@@H](O)[C@H]3O)c2n1` (stereo partly specified), the minimal effective concentration [1] was over 50 µg/mL.

`CC(C)Sc1ncnc2c1cnn2C1O[C@H](CO)[C@@H](O)[C@H]1O` (stereo partly specified) showed a minimal effective concentration [1] of 0.019 µg/mL and a No. of chicks [11] of 0.
